Data from ChEMBL document CHEMBL5303300, “EUbOPEN Chemogenomics Library - Multiplex” (2023).
“And” between values parts separate entries of the source, which are not always exact repeats. Equal values may be shown once.

Tested on: U2OS
Experiment: Multiplex assay against U2OS
Type: toxicity, cell-based
Settings: human, number of replicates 2
How it was run: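 At seeding, live cells were stained with Hoechst33342, BioTracker Green Microtubule Cytoskeleton Dye, MitoTracker Red and Annexin V Alexa Fluor 680. After compound addition they were imaged on a CQ1 microscope at 37°C and 5% CO2, and CellPathfinder machine-learning gating sorted them into Hoechst high-intensity objects or normal cells, with normal cells further split into healthy, pyknosed or fragmented nuclei and pyknosed cells into mitotic or apoptotic. Tubulin, mitochondrial-mass and membrane-permeability phenotypes are given as per cents of cells with healthy nuclei.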

[1] = 12 h, 1 µM, compound concentration 1 uM
[2] = 12 h, 10 µM, compound concentration 10 uM
[3] = 24 h, 1 µM, compound concentration 1 uM
[4] = 24 h, 10 µM, compound concentration 10 uM
[5] = 48 h, 1 µM, compound concentration 1 uM
[6] = 48 h, 10 µM, compound concentration 10 uM

## COc1ccc(F)c(F)c1C(=O)c1cnc(NC2CCN(S(C)(=O)=O)CC2)nc1N [RG-547]
[1]
  Population Apoptotic (%): 25% and 66%
  Population Fragmented Nuclei (%): 21% and 7%
  Population Healthy Nuclei (%): 68% and 81%
  Population Hoechst High Intensity Objects (%): 0% and 1%
  Population Membrane Permeable-Phenotype (%): 7% and 3%
  Population Mitochondria Different-Phenotype (%): 3% and 2%
  Population Mitotic Cells (%): 75% and 33%
  Population Normal (%): 100% and 98%
  Population Pyknosed Nuclei (%): 10%
  Population Tubulin-Different-Phenotype (%): 69% and 80%
[2]
  Population Apoptotic (%): 77% and 70%
  Population Fragmented Nuclei (%): 20% and 12%
  Population Healthy Nuclei (%): 44% and 42%
  Population Hoechst High Intensity Objects (%): 0% and 1%
  Population Membrane Permeable-Phenotype (%): 9% and 14%
  Population Mitochondria Different-Phenotype (%): 0% and 6%
  Population Mitotic Cells (%): 22% and 30%
  Population Normal (%): 100% and 98%
  Population Pyknosed Nuclei (%): 36% and 44%
  Population Tubulin-Different-Phenotype (%): 72% and 57%
[3]
  Population Apoptotic (%): 57% and 70%
  Population Fragmented Nuclei (%): 13% and 9%
  Population Healthy Nuclei (%): 66% and 77%
  Population Hoechst High Intensity Objects (%): 0%
  Population Membrane Permeable-Phenotype (%): 4%
  Population Mitochondria Different-Phenotype (%): 4% and 3%
  Population Mitotic Cells (%): 42% and 30%
  Population Normal (%): 100% and 99%
  Population Pyknosed Nuclei (%): 19% and 12%
  Population Tubulin-Different-Phenotype (%): 66% and 79%
[4]
  Population Apoptotic (%): 85%
  Population Fragmented Nuclei (%): 15% and 12%
  Population Healthy Nuclei (%): 41% and 32%
  Population Hoechst High Intensity Objects (%): 0% and 2%
  Population Membrane Permeable-Phenotype (%): 21% and 12%
  Population Mitochondria Different-Phenotype (%): 21% and 12%
  Population Mitotic Cells (%): 15% and 14%
  Population Normal (%): 100% and 97%
  Population Pyknosed Nuclei (%): 43% and 54%
  Population Tubulin-Different-Phenotype (%): 68% and 72%
[5]
  Population Apoptotic (%): 85%
  Population Fragmented Nuclei (%): 30% and 20%
  Population Healthy Nuclei (%): 39% and 65%
  Population Hoechst High Intensity Objects (%): 0%
  Population Membrane Permeable-Phenotype (%): 11% and 2%
  Population Mitochondria Different-Phenotype (%): 5% and 1%
  Population Mitotic Cells (%): 14%
  Population Normal (%): 100% and 99%
  Population Pyknosed Nuclei (%): 30% and 13%
  Population Tubulin-Different-Phenotype (%): 66% and 75%
[6]
  Population Apoptotic (%): 94% and 87%
  Population Fragmented Nuclei (%): 14% and 10%
  Population Healthy Nuclei (%): 11% and 2%
  Population Hoechst High Intensity Objects (%): 5% and 0%
  Population Mitotic Cells (%): 5% and 12%
  Population Normal (%): 94% and 100%
  Population Pyknosed Nuclei (%): 74% and 86%
  Population Tubulin-Different-Phenotype (%): 88% and 100%

## CCN1C(=O)N(c2c(F)c(OC)cc(OC)c2F)Cc2cnc3[nH]c(CN4CCOCC4)cc3c21 [PEMIGATINIB]
[1]
  Population Apoptotic (%): 83% and 63%
  Population Fragmented Nuclei (%): 7% and 3%
  Population Healthy Nuclei (%): 82% and 90%
  Population Hoechst High Intensity Objects (%): 0%
  Population Membrane Permeable-Phenotype (%): 0% and 1%
  Population Mitochondria Different-Phenotype (%): 0% and 1%
  Population Mitotic Cells (%): 16% and 36%
  Population Normal (%): 100%
  Population Pyknosed Nuclei (%): 9% and 5%
  Population Tubulin-Different-Phenotype (%): 64% and 80%
[2]
  Population Apoptotic (%): 33% and 74%
  Population Healthy Nuclei (%): 45% and 78%
  Population Hoechst High Intensity Objects (%): 0%
  Population Membrane Permeable-Phenotype (%): 0% and 5%
  Population Mitochondria Different-Phenotype (%): 0%
  Population Mitotic Cells (%): 66% and 25%
  Population Normal (%): 100%
  Population Pyknosed Nuclei (%): 29% and 15%
  Population Tubulin-Different-Phenotype (%): 64% and 52%
[3]
  Population Apoptotic (%): 54% and 90%
  Population Fragmented Nuclei (%): 6% and 2%
  Population Healthy Nuclei (%): 81% and 89%
  Population Hoechst High Intensity Objects (%): 0%
  Population Membrane Permeable-Phenotype (%): 1% and 2%
  Population Mitochondria Different-Phenotype (%): 0% and 2%
  Population Normal (%): 100% and 99%
  Population Pyknosed Nuclei (%): 12% and 7%
  Population Tubulin-Different-Phenotype (%): 66% and 78%
  Total Cell Count: 91 and 271
[4]
  Population Apoptotic (%): 80% and 78%
  Population Fragmented Nuclei (%): 14% and 6%
  Population Healthy Nuclei (%): 48% and 72%
  Population Hoechst High Intensity Objects (%): 0% and 1%
  Population Membrane Permeable-Phenotype (%): 0% and 5%
  Population Mitochondria Different-Phenotype (%): 0% and 4%
  Population Mitotic Cells (%): 20% and 21%
  Population Normal (%): 100% and 98%
  Population Pyknosed Nuclei (%): 37% and 21%
  Population Tubulin-Different-Phenotype (%): 69% and 56%
[5]
  Population Apoptotic (%): 50% and 76%
  Population Fragmented Nuclei (%): 8% and 2%
  Population Healthy Nuclei (%): 80% and 89%
  Population Hoechst High Intensity Objects (%): 0%
  Population Membrane Permeable-Phenotype (%): 0% and 1%
  Population Mitochondria Different-Phenotype (%): 0%
  Population Mitotic Cells (%): 50% and 23%
  Population Normal (%): 100% and 99%
  Population Pyknosed Nuclei (%): 10% and 8%
  Population Tubulin-Different-Phenotype (%): 72% and 82%
[6]
  Population Apoptotic (%): 86% and 82%
  Population Fragmented Nuclei (%): 11% and 6%
  Population Healthy Nuclei (%): 25% and 60%
  Population Hoechst High Intensity Objects (%): 0%
  Population Membrane Permeable-Phenotype (%): 0% and 7%
  Population Mitochondria Different-Phenotype (%): 0% and 5%
  Population Mitotic Cells (%): 13% and 17%
  Population Normal (%): 100% and 99%
  Population Pyknosed Nuclei (%): 63% and 33%
  Population Tubulin-Different-Phenotype (%): 44% and 60%

## CNc1ncc2cc(-c3ccc(-c4cccc(C)n4)cc3Cl)c(=O)n(C[C@H]3OC[C@H](N)CO3)c2n1
[1]
  Population Apoptotic (%): 75% and 70%
  Population Healthy Nuclei (%): 33% and 85%
  Population Hoechst High Intensity Objects (%): 0%
  Population Mitochondria Different-Phenotype (%): 7% and 0%
  Population Mitotic Cells (%): 25% and 29%
  Population Normal (%): 100% and 99%
  Population Pyknosed Nuclei (%): 19% and 10%
  Population Tubulin-Different-Phenotype (%): 42% and 70%
[2]
  Population Apoptotic (%): 60% and 36%
  Population Fragmented Nuclei (%): 38% and 16%
  Population Healthy Nuclei (%): 28% and 54%
  Population Hoechst High Intensity Objects (%): 5% and 0%
  Population Membrane Permeable-Phenotype (%): 15% and 11%
  Population Mitotic Cells (%): 39% and 63%
  Population Normal (%): 94% and 99%
  Population Pyknosed Nuclei (%): 32% and 29%
  Population Tubulin-Different-Phenotype (%): 50% and 38%
[3]
  Population Apoptotic (%): 80% and 76%
  Population Healthy Nuclei (%): 42% and 79%
  Population Hoechst High Intensity Objects (%): 0%
  Population Mitochondria Different-Phenotype (%): 5% and 1%
  Population Mitotic Cells (%): 20% and 23%
  Population Normal (%): 100% and 99%
  Population Pyknosed Nuclei (%): 23% and 12%
  Population Tubulin-Different-Phenotype (%): 50% and 75%
[4]
  Population Apoptotic (%): 43% and 53%
  Population Fragmented Nuclei (%): 31% and 17%
  Population Healthy Nuclei (%): 20% and 51%
  Population Hoechst High Intensity Objects (%): 6% and 1%
  Population Mitochondria Different-Phenotype (%): 57% and 19%
  Population Mitotic Cells (%): 56% and 46%
  Population Normal (%): 93% and 98%
  Population Pyknosed Nuclei (%): 47% and 31%
  Population Tubulin-Different-Phenotype (%): 21% and 32%
[5]
  Population Apoptotic (%): 75% and 83%
  Population Healthy Nuclei (%): 54% and 80%
  Population Hoechst High Intensity Objects (%): 0%
  Population Membrane Permeable-Phenotype (%): 9% and 2%
  Population Mitochondria Different-Phenotype (%): 4% and 1%
  Population Mitotic Cells (%): 25% and 16%
  Population Normal (%): 100% and 99%
  Population Pyknosed Nuclei (%): 16% and 13%
  Population Tubulin-Different-Phenotype (%): 73% and 79%
[6]
  Population Apoptotic (%): 60% and 61%
  Population Fragmented Nuclei (%): 45% and 16%
  Population Hoechst High Intensity Objects (%): 5% and 1%
  Population Mitotic Cells (%): 39% and 38%
  Population Normal (%): 94% and 98%
  Population Pyknosed Nuclei (%): 41% and 34%
  Population Tubulin-Different-Phenotype (%): 44% and 50%
